Measured values: PMC7172969 (Journal of Hepatology, 2016)

Key:
HBV replication = HBV replication assay in HepG2.2.15.7 cells; assay type: cell-based, hepatitis B virus; settings: six days, ETV 1 μM, CsA and its derivatives 8 μM
Summary of the method: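 HepG2.2.15.7 cells support HBV replication but not entry. They were treated for six days with test compound (8 μM), entecavir 1 μM as positive control, or DMSO 0.16%. HBV DNA released into the culture supernatant was then quantified by real-time PCR.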

NTCP = biological target: T1, NTCP (Homo sapiens, UniProt Q14973); test: NTCP transporter assay; assay type: cell-based; settings: HepG2-hNTCP-C4 cells, sulfobromophthalein 40 and 100 μM
T1 sequence (Q14973 1-349): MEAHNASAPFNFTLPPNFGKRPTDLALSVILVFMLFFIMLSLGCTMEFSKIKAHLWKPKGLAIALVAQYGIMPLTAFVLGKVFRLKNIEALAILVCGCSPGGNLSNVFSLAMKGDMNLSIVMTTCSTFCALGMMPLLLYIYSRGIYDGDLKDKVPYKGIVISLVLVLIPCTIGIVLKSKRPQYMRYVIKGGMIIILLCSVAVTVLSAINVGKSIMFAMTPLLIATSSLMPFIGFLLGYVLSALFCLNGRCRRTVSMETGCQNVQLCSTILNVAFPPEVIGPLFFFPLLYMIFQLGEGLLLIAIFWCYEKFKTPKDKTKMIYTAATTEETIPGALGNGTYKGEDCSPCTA

HBV (genotype D) = test: HBV infection assay in HepG2-hNTCP-C4 cells; assay type: cell-based, hepatitis B virus; settings: same concentration conditions (40 and 100 μM)
Summary of the method: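 HepG2-hNTCP-C4 cells were inoculated with genotype D HBV from Hep38.7-Tet culture supernatant at 6000 GEq/cell in 4% PEG8000. Test compound (8 μM), preS1 peptide (100 nM) or DMSO 0.16% was present for 16 h. Cells were washed and cultured 12 more days without compound. On day 13, supernatant HBs was measured by ELISA and intracellular HBc by immunofluorescence with image quantification. MTT viability was run in parallel.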

| SMILES | HBV DNA released into the culture supernatant (HBV replication) | bile acid uptake in sodium-containing condition (NTCP) | HBV infection (HBV (genotype D)) |
| --- | --- | --- | --- |
| C=C1[C@H](CO)[C@@H](O)C[C@@H]1n1cnc2c(=O)[nH]c(N)nc21 [entecavir] | significantly reduced | – | – |
| O=C1OC(c2ccc(O)c(S(=O)(=O)O)c2)(c2ccc(O)c(S(=O)(=O)O)c2)c2c(Br)c(Br)c(Br)c(Br)c21 [sulfobromophthalein, Sulfobromophthalein] | – | impaired the bile acid uptake | did not inhibit HBV infection |
